One block for each compound: values may come before it. Calls of active or inactive are those of the source. The calls are words filed in the database; no cut-off is given here.
How the values were obtained:
[1] = biological target: T1, Beta-secretase 1 (Homo sapiens, UniProt P56817); experiment: Inhibition of BACE1 in human SH-SY5Y cells harboring wild type APP695 assessed as reduction in amyloid beta (1 to 40) level after 24 hrs by ELISA method; assay type: cell-based
How it was run: (§1)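 Aβ1-40 and Aβ1-42 levels were measured by ELISA in APPwt-expressing SH-SY5Y cells after compound treatment.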

[2] = biological target: T1, Beta-secretase 1; experiment: Inhibition of BACE1 in human SH-SY5Y cells harboring wild type APP695 assessed as increase in alphaCTF level at 3 uM by Western blot method relative to chloroquine; assay type: cell-based
How it was run: (§2)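 APP C-terminal fragments (αCTFs and AICD) were detected by Western blot and scored as band intensity. Compounds were tested at 1, 3 and 10 µM.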

[3] = biological target: T1, Beta-secretase 1; experiment: Inhibition of BACE1 in human SH-SY5Y cells harboring wild type APP695 assessed as increase in AICD level at 3 uM by Western blot method relative to chloroquine; assay type: cell-based; how it was run: as §2
[4] = test system: Primary neuron; experiment: Inhibition of autophagy in C57BL6 mouse primary neuronal cells assessed as increase in lipidation of LC3-1 to LC3-2 up to 5 uM after 24 hrs by DAPI staining based immunofluorescence assay; assay type: functional
How it was run: (§3)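 Autophagy markers were quantified against control: p62 expression and lipidation of LC3-I into LC3-II. Accumulation of p62- and LC3-positive vesicles was scored by immunofluorescence. This was done in SY5Y-APPwt cells and primary neurons.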

[5] = biological target: Beta-secretase 1 (Mus musculus) (UniProt P56818); experiment: Inhibition of BACE1 in C57BL6 mouse primary neuronal cells assessed as accumulation of APP-CTF level up to 5 uM after 24 hrs by DAPI staining based immunofluorescence assay
Beta-secretase 1 (Mus musculus), sequence (P56818 whole entry): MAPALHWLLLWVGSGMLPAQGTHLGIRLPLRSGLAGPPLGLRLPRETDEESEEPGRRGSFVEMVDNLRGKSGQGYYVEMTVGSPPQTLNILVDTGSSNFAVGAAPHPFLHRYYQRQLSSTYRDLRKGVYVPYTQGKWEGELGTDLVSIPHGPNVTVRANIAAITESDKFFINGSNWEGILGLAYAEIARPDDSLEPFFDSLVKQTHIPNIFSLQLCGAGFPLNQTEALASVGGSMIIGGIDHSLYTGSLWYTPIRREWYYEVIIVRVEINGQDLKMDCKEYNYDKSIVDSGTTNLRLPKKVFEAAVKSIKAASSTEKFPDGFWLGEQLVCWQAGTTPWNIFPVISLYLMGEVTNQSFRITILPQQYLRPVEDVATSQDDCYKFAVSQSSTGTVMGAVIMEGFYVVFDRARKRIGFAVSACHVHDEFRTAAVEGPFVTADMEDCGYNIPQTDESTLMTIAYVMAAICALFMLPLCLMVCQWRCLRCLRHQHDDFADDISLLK

[6] = biological target: Beta-secretase 1 (Mus musculus) (UniProt P56818); experiment: Inhibition of BACE1 in C57BL6 mouse primary neuronal cells assessed as accumulation of AICD level up to 5 uM after 24 hrs by DAPI staining based immunofluorescence assay
[7] = biological target: T1, Beta-secretase 1; experiment: Inhibition of BACE1 in human SH-SY5Y cells harboring wild type APP695 assessed as accumulation of APP-CTF level up to 5 uM after 24 hrs by ELISA; assay type: cell-based
[8] = test system: SH-SY5Y; experiment: Inhibition of alpha secretase in human SH-SY5Y cells harboring wild type APP695 assessed as increase in sAPPalpha level up to 5 uM after 24 hrs by DAPI staining based electro-chemiluminescence immunoassay; assay type: cell-based
[9] = test system: SH-SY5Y; experiment: Inhibition of autophagy in human SH-SY5Y cells harboring wild type APP695 assessed as increase in lipidation of LC3-1 to LC3-2 up to 5 uM after 24 hrs by DAPI staining based immunofluorescence assay; assay type: functional, cell-based; how it was run: as §3
[10] = biological target: T1, Beta-secretase 1; experiment: Inhibition of BACE1 in human SH-SY5Y cells harboring wild type APP695 assessed as reduction in amyloid beta (1 to 42) level up to 5 uM after 24 hrs by ELISA; assay type: cell-based; how it was run: as §1
[11] = Cytotoxicity against C57BL6 mouse primary neuronal cells assessed as reduction in cell viability after 24 hrs by LDH assay; assay type: cell-based; conditions: primary neuron
[12] = biological target: Beta-secretase 1 (Mus musculus) (UniProt P56818); experiment: Inhibition of BACE1 in C57BL6 mouse primary neuronal cells assessed as increase in mature APP level up to 5 uM after 24 hrs by DAPI staining based immunofluorescence assay relative to control
[13] = biological target: T1, Beta-secretase 1; experiment: Inhibition of BACE1 in human SH-SY5Y cells harboring wild type APP695 assessed as reduction in amyloid beta (1 to 40) level up to 5 uM after 24 hrs by ELISA; assay type: cell-based; how it was run: as §1
[14] = test system: SH-SY5Y; experiment: Inhibition of autophagy in human SH-SY5Y cells harboring wild type APP695 assessed as increase in p62 expression up to 5 uM after 24 hrs by DAPI staining based immunofluorescence assay; assay type: functional, cell-based; how it was run: as §3
[15] = test system: SH-SY5Y; experiment: Cytotoxicity against human SH-SY5Y cells harboring wild type APP695 assessed as reduction in cell viability after 24 hrs by LDH assay; assay type: cell-based
[16] = test system: Primary neuron; experiment: Inhibition of autophagy in C57BL6 mouse primary neuronal cells assessed as increase in p62 expression up to 5 uM after 24 hrs by DAPI staining based immunofluorescence assay; assay type: functional; how it was run: as §3
[17] = biological target: T1, Beta-secretase 1; experiment: Inhibition of BACE1 in human SH-SY5Y cells harboring wild type APP695 assessed as increase in mature APP level up to 5 uM after 24 hrs by ELISA; assay type: cell-based; conditions: in the assay text read “by Western blot” for “by ELISA”
How it was run: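 Full-length APP was resolved and detected with APP-C17 antiserum as two bands. The 110 kDa band is the immature, neosynthesized form and the 115 kDa band is the mature, glycosylated form. Both bands were quantified against the control condition. This was done in SH-SY5Y-APPwt cells and in primary neuronal cultures.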

[18] = biological target: T1, Beta-secretase 1; experiment: Inhibition of recombinant human BACE1 at 10 uM using Mca-S-E-[…]-L-D-AEF-R-K(Dnp)-R-R-NH2 as substrate after 60 mins by fluorescence assay relative to control
How it was run: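 BACE-1 enzymatic activity was followed by cleavage of the fluorogenic peptide Mca-S-E-V-N-L-D-AE-F-R-K(Dnp)-R-R-NH2.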

[19] = biological target: T1, Beta-secretase 1; experiment: Inhibition of BACE1 in human SH-SY5Y cells harboring wild type APP695 assessed as accumulation of AICD level up to 5 uM after 24 hrs by ELISA; assay type: cell-based
[20] = biological target: T1, Beta-secretase 1; experiment: Inhibition of BACE1 in human SH-SY5Y cells harboring wild type APP695 assessed as reduction in sAPPbeta level up to 5 uM after 24 hrs by DAPI staining based electro-chemiluminescence immunoassay; assay type: cell-based

T1 sequence (P56817 whole entry): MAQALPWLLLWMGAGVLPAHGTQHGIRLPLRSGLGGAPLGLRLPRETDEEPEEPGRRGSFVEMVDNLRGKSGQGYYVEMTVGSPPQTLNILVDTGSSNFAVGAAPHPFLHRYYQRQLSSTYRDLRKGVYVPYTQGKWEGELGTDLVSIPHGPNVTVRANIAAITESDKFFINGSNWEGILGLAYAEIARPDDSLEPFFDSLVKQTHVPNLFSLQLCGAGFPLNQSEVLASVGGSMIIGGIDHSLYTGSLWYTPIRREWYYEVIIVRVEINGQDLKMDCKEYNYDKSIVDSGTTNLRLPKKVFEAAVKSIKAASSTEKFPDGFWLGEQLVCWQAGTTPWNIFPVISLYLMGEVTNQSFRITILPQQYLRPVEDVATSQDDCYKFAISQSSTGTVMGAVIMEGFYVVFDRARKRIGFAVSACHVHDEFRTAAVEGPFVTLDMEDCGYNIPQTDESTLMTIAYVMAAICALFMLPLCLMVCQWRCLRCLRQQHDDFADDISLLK

IC50 [1]: 1700 nM
fold change (FC) [2]: 4.2
fold change (FC) [3]: 3
SMILES: CN(C)Cc1ccccc1-c1ccc(NCCCCN2CCCCC2)c(OCCN2CCCCC2)c1

IC50 [1]: 4300 nM
fold change (FC) [2]: 3.3
fold change (FC) [3]: 2.6
SMILES: c1cc(CN2CCCCC2)cc(-c2ccc(NCCCN3CCCCC3)c(OCCN3CCCCC3)c2)c1

Further lines, the compound ahead of its results:

SMILES: c1ccc(-c2cccc(OCCN3CCCCC3)c2)cc1
IC50 [1]: 9100 nM
fold change (FC) [2]: 0.1
fold change (FC) [3]: 0.2

SMILES: CC(C)CN(CCCN1CCN(CCCNc2nc3ccccc3[nH]2)CC1)CC(C)C
IC50 [1]: 1700 nM
fold change (FC) [2]: 1.3
fold change (FC) [3]: 1.8

SMILES: CN(C)Cc1ccccc1-c1ccc(NCCCN2CCCCC2)c(OCCC2CCCCC2)c1
inhibition [4]: inactive
inhibition [5]: inactive
inhibition [6]: inactive
inhibition [7]: inactive
inhibition [8]: Active
inhibition [9]: inactive
inhibition [10]: Active
Activity [11]: Non-Toxic
inhibition [12]: inactive
inhibition [13]: Active
inhibition [14]: inactive
Activity [15]: Non-Toxic
IC50 [1]: 2100 nM
inhibition [16]: inactive
inhibition [17]: inactive
inhibition [18]: < 10%
inhibition [19]: inactive
fold change (FC) [2]: 0.1
inhibition [20]: Active
fold change (FC) [3]: 0.1

— ChEMBL document CHEMBL4257565, “A phenotypic approach to the discovery of compounds that promote non-amyloidogenic processing of the amyloid precursor protein: Toward a new profile of indirect β-secretase inhibitors” (Eur J Med Chem, 2018)
